Measured values reported in ChEMBL document CHEMBL1132233, “6-Anilinouracil-based inhibitors of Bacillus subtilis DNA polymerase III: antipolymerase and antimicrobial structure-activity relationships based on substitution at uracil N3” (J Med Chem, 1999).
In brackets after ≈: the same amount, converted by molar mass.

Experiments:
[1] = biological target: DNA polymerase III (Bacillus subtilis); assay: Compound was tested for inhibitory activity against DNA polymerase III of Bacillus subtilis
Bacillus subtilis = assay: Minimum inhibitory concentration against Bacillus subtilis; format: functional
Method in brief: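 Test organism was penicillin-sensitive B. subtilis strain BD54. A log-phase culture was diluted to 10^4 cells/mL in Luria broth. Inhibitors in DMSO were added at 0–100 µM, with final DMSO at 1%. Cultures were incubated 24 h at 37 °C and growth was scored by eye. MIC is the lowest concentration with no apparent growth, averaged over three independent experiments.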

[2] = Compound was tested for inhibitory activity against DNA pol III of Bacillus subtilis
Method in brief: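 Homogeneous recombinant B. subtilis DNA pol III was assayed on activated calf thymus DNA. Apparent Ki was determined with a truncated assay lacking the competitor dGTP. Values are the average of three independent experiments.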

SMILES | Ki [1] | MIC (Bacillus subtilis) | Ki [2]
C=CCn1c(=O)cc(Nc2ccc3c(c2)CCC3)[nH]c1=O |  | 3 µM (≈ 0.85 µg/mL) | 0.38 µM
CCn1c(=O)cc(Nc2ccc3c(c2)CCC3)[nH]c1=O |  | 3 µM (≈ 0.814 µg/mL) | 0.31 µM
CCCn1c(=O)cc(Nc2ccc3c(c2)CCC3)[nH]c1=O | 0.31 µM | 11 µM (≈ 3.14 µg/mL) | 
CCc1cc(Nc2cc(O)nc(O)n2)ccc1C |  | 30 µM (≈ 7.36 µg/mL) | 1 µM
Cn1c(=O)cc(Nc2ccc3c(c2)CCC3)[nH]c1=O |  | 5 µM (≈ 1.29 µg/mL) | 1.34 µM
Oc1cc(Nc2ccc3c(c2)CCC3)nc(O)n1 |  | 30 µM (≈ 7.3 µg/mL) | 1.2 µM
CCCCCCn1c(=O)cc(Nc2ccc3c(c2)CCC3)[nH]c1=O |  | > 100 µM | 0.24 µM
CCc1cc(Nc2cc(=O)n(CCCO)c(=O)[nH]2)ccc1C |  | 3 µM (≈ 0.91 µg/mL) | 0.73 µM
CCc1cc(Nc2cc(=O)n(CCO)c(=O)[nH]2)ccc1C |  | 3 µM (≈ 0.868 µg/mL) | 0.59 µM

Next, values leading:

Ki [1] | MIC (Bacillus subtilis) | Ki [2] | SMILES
0.12 µM | 1.5 µM (≈ 0.41 µg/mL) |  | CCc1cc(Nc2cc(=O)n(CC)c(=O)[nH]2)ccc1C
0.09 µM | 3 µM (≈ 0.898 µg/mL) |  | CCCCn1c(=O)cc(Nc2ccc3c(c2)CCC3)[nH]c1=O
 | 3 µM (≈ 0.91 µg/mL) | 0.58 µM | CCc1cc(Nc2cc(=O)n(CCOC)c(=O)[nH]2)ccc1C
 | 1.5 µM (≈ 0.428 µg/mL) | 0.21 µM | C=CCn1c(=O)cc(Nc2ccc(C)c(CC)c2)[nH]c1=O
 | 1.5 µM (≈ 0.476 µg/mL) | 1 µM | CCc1cc(Nc2cc(=O)n(CCCOC)c(=O)[nH]2)ccc1C
